# Measured values pooled from the literature.
# Compare with care: the assays were run in different laboratories.
# LRRK2: Leucine-rich repeat serine/threonine-protein kinase 2 (LRRK2, Homo sapiens, UniProt Q5S007)
# LRRK2 G2019S: Leucine-rich repeat serine/threonine-protein kinase 2 (LRRK2, Homo sapiens, UniProt Q5S007, G2019S)
SMILES,target,observed,action,method,concentration,endpoint,result
CC(C)S(=O)(=O)c1ccc2nccc(Nc3ccc4sc(C5CCCC5)nc4c3)c2c1,LRRK2,enzyme activity,inhibitor,,1 µM,activity vs control,120%
COc1ccc2[nH]c3c4[nH]c5ccc(OC)cc5c4c4c(c3c2c1)C(=O)NC4=O,LRRK2,binding,,,1 µM,remaining binding,2.8%
CNS(=O)(=O)c1ccc(Nc2ncc(C(F)(F)F)c(N3CCC[C@](C)(O)C3)n2)c(C)c1,LRRK2 G2019S,binding,,competition with immobilised ligand,1 µM,remaining binding,13%
C=CC(=O)N1CCC[C@@H](n2nc(-c3ccc(Oc4ccccc4)cc3)c3c(N)ncnc32)C1,LRRK2 G2019S,enzyme activity,inhibitor,,1 µM,inhibition,23%
C[C@]1(O)CCCN(c2nc(Nc3ccc(S(=O)(=O)N[C@H]4CC[C@H](CN5CCN(c6ccc(C7CCC(=O)NC7=O)cc6F)CC5)CC4)cc3Cl)ncc2C(F)(F)F)C1 (stereo partly drawn),LRRK2,binding,,competition with immobilised ligand,1 µM,remaining binding,21%
C1=C/COCc2cc(ccc2OCCN2CCCC2)Nc2nccc(n2)-c2cccc(c2)COC/1,LRRK2,binding,,,0.1 µM,remaining binding,100%
CN1CCN(C(=O)c2ccc(NC(=O)Nc3ccc(N(C)c4ccnc(Nc5ccc(CS(C)(=O)=O)cc5)n4)cc3)cc2)CC1,LRRK2,binding,,,1 µM,remaining binding,74%
Cc1cc(S(=O)(=O)N[C@H]2CC[C@H](CN3CCN(c4ccc(C5CCC(=O)NC5=O)cc4F)CC3)CC2)ccc1Nc1ncc(C(F)(F)F)c(N2CCC[C@](C)(O)C2)n1 (stereo partly drawn),LRRK2,binding,,competition with immobilised ligand,1 µM,remaining binding,6.6%
C=CC(=O)N1CCC([C@@H]2CCNc3c(C(N)=O)c(-c4ccc(Oc5ccccc5)cc4)nn32)CC1,LRRK2 G2019S,enzyme activity,inhibitor,,1 µM,inhibition,0%
C[C@]1(O)CCCN(c2nc(Nc3ccc(S(=O)(=O)N[C@H]4CC[C@H](CN5CCN(c6ccc(C7CCC(=O)NC7=O)cc6F)CC5)CC4)cc3F)ncc2C(F)(F)F)C1 (stereo partly drawn),LRRK2,binding,,competition with immobilised ligand,1 µM,remaining binding,97%
Cc1ccc(NC(=O)c2ccnc(C(F)(F)F)c2)cc1-c1cc(OCCO)nc(N2CCOCC2)c1,LRRK2 G2019S,binding,,,1 µM,remaining binding,100%
CCCCC(=O)Nc1ccc(-c2ccc3ncn(CCC)c(=O)c3c2)cn1,LRRK2,binding,,competition with immobilised ligand,0.5 µM,remaining binding,100%
